ChEMBL document CHEMBL1158348, “Aroylpropionic acid based 2,5-disubstituted-1,3,4-oxadiazoles: synthesis and their anti-inflammatory and analgesic activities” (Eur J Med Chem, 2009)

How the values were obtained:
[1] = tested on: Rattus norvegicus; test: Gastrointestinal toxicity in po dosed Wistar rat assessed ulcer index at dose equivalent to 60 mg/kg of ibuprofen after 17 hrs; type: organism-based; parameters: dose 60 mg/kg, route oral; details: in vivo
How it was run: (§1)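 Wistar rats (150–200 g), groups of six, fasted 8 h, then given a single oral dose (60 mg kg-1 ibuprofen or molar equivalent of test compound; control received vehicle only). Sacrificed 17 h later with food and water available. Gastric mucosa examined under 4× binocular magnifier, scored 0–4 by lesion/ulcer number and size. Severity index = treated group mean score minus control mean score.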

[2] = tested on: Gastric mucosa; test: Inhibition of lipid peroxidation assessed as malondialdehyde level per 100 mg of gastric mucosa isolated from po dosed Wistar rat treated dose equivalent to 60 mg/kg equivalent to ibuprofen by UV spectrophotometry; type: functional
How it was run: (§2)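 Rats 150–200 g, groups of six, fasted 8 h, then given a single oral dose and killed 17 h later with food and water available. Gastric mucosa scraped, 100 mg homogenised in ice-cold 1.15% KCl. SDS, pH 3.5 acetate buffer and 0.8% TBA added, heated at 95 °C for 60 min. Extracted with n-butanol/pyridine 15:1, A532 read; MDA in nmol/100 mg tissue.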

[3] = tested on: Rattus norvegicus; test: Antiinflammatory activity in po dosed Wistar rat assessed as inhibition of carrageenan-induced paw odema at dose equivalent to 20 mg/kg of ibuprofen pretreated 30 mins pre-carrageenan challenge measured after 2 hrs; type: functional
How it was run: (§3)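 Rats 150–200 g, groups of six. Drug given orally as a suspension in 0.5% w/v aqueous sodium CMC; control group untreated. 30 min later, 0.1 mL of 1% carrageenan injected sub-plantar into the left hind paw. Paw volume measured by plethysmometer before treatment (V0) and at intervals (Vt). Inhibition computed from (Vt−V0) of treated vs control. Values are mean ± S.E.M.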

[4] = tested on: Rattus norvegicus; test: Antiinflammatory activity in po dosed Wistar rat assessed as inhibition of carrageenan-induced paw odema at dose equivalent to 20 mg/kg of ibuprofen pretreated 30 mins pre-carrageenan challenge measured after 3 hrs; type: functional; how it was run: as §3
[5] = tested on: Mus musculus; test: Analgesic activity in po dosed Swiss albino mouse assessed as inhibition of acetic acid-induced writhing response at dose equivalent to 20 mg/kg of ibuprofen pretreated 3 hrs before acetic acid challenge; type: functional; parameters: scale not given: the % may be the effect or the level left
How it was run: (§4)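 Mice 25–30 g of either sex, groups of six. Drug given orally as a suspension in 0.5% w/v aqueous sodium CMC, 3 h before 1% v/v acetic acid i.p. at 1 mL per 100 g body weight. Writhings counted over 10 min. Protection (%) = 100 − (test/control writhings × 100). Values are mean ± S.E.M., with ANOVA then t-test.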

[6] = tested on: Rattus norvegicus; test: Antiinflammatory activity in Wistar rat assessed as inhibition of carrageenan-induced paw odema at 20 mg/kg, po pretreated 30 mins pre-carrageenan challenge measured after 2 hrs; type: functional; how it was run: as §3
[7] = tested on: Gastric mucosa; test: Inhibition of lipid peroxidation assessed as malondialdehyde level per 100 mg of gastric mucosa isolated from Wistar rat treated 60 mg/kg, po by UV spectrophotometry; type: functional; how it was run: as §2
[8] = tested on: Rattus norvegicus; test: Antiinflammatory activity in Wistar rat assessed as inhibition of carrageenan-induced paw odema at 20 mg/kg, po pretreated 30 mins pre-carrageenan challenge measured after 4 hrs; type: functional; how it was run: as §3
[9] = tested on: Rattus norvegicus; test: Antiinflammatory activity in Wistar rat assessed as inhibition of carrageenan-induced paw odema at 20 mg/kg, po pretreated 30 mins pre-carrageenan challenge measured after 8 hrs; type: functional; how it was run: as §3
[10] = tested on: Rattus norvegicus; test: Antiinflammatory activity in Wistar rat assessed as inhibition of carrageenan-induced paw odema at 20 mg/kg, po pretreated 30 mins pre-carrageenan challenge measured after 3 hrs; type: functional; how it was run: as §3
[11] = tested on: Rattus norvegicus; test: Gastrointestinal toxicity in Wistar rat assessed ulcer index at 60 mg/kg, po after 17 hrs; type: organism-based; parameters: dose 60 mg/kg, route oral; details: in vivo; how it was run: as §1
[12] = tested on: Mus musculus; test: Analgesic activity in Swiss albino mouse assessed as inhibition of acetic acid-induced writhing response at 20 mg/kg, po pretreated 3 hrs before acetic acid challenge; type: functional; parameters: scale not given: the % may be the effect or the level left; how it was run: as §4

Row | SMILES | UI [1] | Activity [2] [nmol] | inhibition in vivo [3] [%] | inhibition in vivo [4] [%] | Activity [5] [%] | other results
1 | Cc1ccc(C(=O)CCc2nnc(-c3ccc(Cl)cc3)o2)cc1 | 0.98 | 4.25 | 62.7 | 81.5 | 58.89 | 
2 | Cc1ccc(C(=O)CCc2nnc(-c3ccc([N+](=O)[O-])cc3)o2)cc1 | 0.95 | 3.95 | 52 | 60.5 | 53.43 | 
3 | Cc1ccc(C(=O)CCc2nnc(COc3ccccc3)o2)cc1 |  |  | 25.3 | 42 |  | 
4 | Cc1ccc(C(=O)CCc2nnc(Cc3ccccc3)o2)c(C)c1 |  |  | 25.3 | 50 |  | 
5 | O=C(CCc1nnc(-c2ccccc2Cl)o1)c1ccccc1 |  |  | 26.9 | 35.8 |  | 
6 | O=C(CCc1nnc(-c2ccc([N+](=O)[O-])cc2)o1)c1ccccc1 | 0.98 | 4.95 | 40.9 | 62.7 | 58.2 | 
7 | COc1ccc(-c2nnc(CCC(=O)c3ccc(C)cc3C)o2)cc1 | 0.65 | 3.79 | 62.7 | 88.9 | 66.25 | 
8 | Cc1ccc(C(=O)CCc2nnc(Cc3ccccc3)o2)cc1 |  |  | 24.7 | 51.9 |  | 
9 | Cc1ccc(C(=O)CCc2nnc(-c3ccccc3Cl)o2)cc1 |  |  | 36.2 | 57.3 |  | 
10 | Cc1ccc(C(=O)CCc2nnc(COc3ccccc3)o2)c(C)c1 |  |  | 27.6 | 45.7 |  | 
11 | Cc1ccc(C(=O)CCc2nnc(-c3ccc([N+](=O)[O-])cc3)o2)c(C)c1 | 0.87 | 4.42 | 40 | 69.1 | 47.2 | 
12 | Cc1ccc(C(=O)CCc2nnc(-c3ccccc3)o2)c(C)c1 |  |  | 36 | 58 |  | 
13 | O=C(CCc1nnc(COc2ccc3ccccc3c2)o1)c1ccccc1 |  |  | 29.8 | 51 |  | 
14 | Cc1ccc(C(=O)CCc2nnc(-c3ccccc3Cl)o2)c(C)c1 | 0.89 | 4.15 | 33.5 | 60.5 | 56.8 | 
15 | COc1ccc(-c2nnc(CCC(=O)c3ccc(C)cc3)o2)cc1OC | 0.87 | 3.85 | 53.3 | 72.6 | 62.39 | 
16 | COc1ccc(-c2nnc(CCC(=O)c3ccc(C)cc3C)o2)cc1OC | 1.12 | 5.12 | 58.7 | 75.3 | 56.1 | 
17 | Cc1ccc(C(=O)CCc2nnc(COc3cccc4ccccc34)o2)cc1 |  |  | 24 | 37 |  | 
18 | COc1ccc(-c2nnc(CCC(=O)c3ccc(C)cc3)o2)cc1 | 0.7 | 3.15 | 69.3 | 89.5 | 69.8 | 
19 | O=C(CCc1nnc(-c2ccccc2)o1)c1ccccc1 |  |  | 18.7 | 29.4 |  | 
20 | O=C(CCc1nnc(-c2ccc(Cl)cc2)o1)c1ccccc1 | 1.12 | 5.32 | 42 | 81.5 | 63 | 
21 | Cc1ccc(C(=O)CCc2nnc(COc3ccc4ccccc4c3)o2)cc1 |  |  | 24.7 | 49.4 |  | 
22 | Cc1ccc(C(=O)CCc2nnc(-c3ccc(Cl)cc3)o2)c(C)c1 | 0.71 | 3.26 | 53.3 | 72.6 | 60.42 | 
23 | Cc1ccc(C(=O)CCc2nnc(-c3ccccc3)o2)cc1 |  |  | 33.3 | 49.3 |  | 
24 | CC(C)Cc1ccc(C(C)C(=O)O)cc1 (stereo unspecified) [IBUPROFEN] |  |  |  |  |  | inhibition in vivo at 20 mg/kg [6]: 80.9%; Activity [7]: 7.51 nmol; inhibition in vivo at 20 mg/kg [8]: 65.5%; inhibition in vivo at 20 mg/kg [9]: 46.7%; inhibition in vivo at 20 mg/kg [10]: 90.1%; UI [11]: 1.95; Activity [12]: 72.5%
